Experimental data published in article PMC12705676 (Scientific Reports, 2025).

What was measured:
[1] = system: HT-29 (human colorectal adenocarcinoma); experiment: SRB cytotoxicity assay, HT-29 cells; format: cell-based; details: for IC50: Homo sapiens, HT-29, 72 h, read-out: IC50 HT-29; for Selectivity index (SI) HT-29: IC50 in GES-1 / IC50 in HT-29
Summary of the method: (§1)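 Cells plated at 3 × 10³ per well and left 24 h to attach at 37 °C, 5% CO₂. Test compound at 0–100 µM from ethanol stocks (1% final ethanol) for 72 h. Fixation in TCA (10% final), staining with 0.1% SRB, dye solubilized in 10 mM Tris, A540. Viability relative to 1% ethanol vehicle. IC50 from a four-parameter logistic fit with 95% CI; triplicate, three independent runs, mean ± SD. SI = IC50 in GES-1 divided by IC50 in the cancer line.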

[2] = system: PC-3 (human prostate cancer); experiment: SRB cytotoxicity assay, PC-3 cells; format: cell-based; details: for IC50: Homo sapiens, PC-3, 72 h, read-out: IC50 PC-3
Summary of the method: as §1

Hemolysis assay = format: cell-based, human; details: human, washed human red blood cells, Hemolysis (%), 30 min, 37 °C
Summary of the method: (§2)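 Donor blood was collected in EDTA. RBCs were pelleted at 500 × g for 10 min, washed three times in PBS and resuspended in PBS. Cells were exposed to test compound at 10–300 µg/mL for 30 min at 37 °C with gentle agitation, then spun at 1000 × g for 5 min; supernatant hemoglobin was read at 540 nm. Deionized water defined 100% and PBS 0% hemolysis. Triplicate, three independent repeats.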

human erythrocytes = experiment: Hemolysis assay; format: cell-based; details: for Hemolysis, result in words: 10–300 µg/mL; for Hemolysis (%): 30 min, 37 °C
Summary of the method: as §2

[3] = ABTS radical scavenging assay; format: biochemical; details: read-out: ABTS IC50; concentration to scavenge 50% of radicals, mean ± SD
Summary of the method: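 ABTS radical cation generated by reacting ABTS with potassium persulfate, then diluted to an absorbance of about 0.700 at 732 nm. Test compound at several concentrations was mixed with the ABTS⁺ solution and the fall in absorbance recorded. Percent scavenging was calculated against a solvent control, with ascorbic acid as reference antioxidant. Three independent experiments in triplicate, mean ± SD.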

[4] = system: AGS (human gastric adenocarcinoma); experiment: SRB cytotoxicity assay, AGS cells; format: cell-based; details: for IC50: Homo sapiens, AGS, 72 h, read-out: IC50 AGS; for Selectivity index (SI) AGS: IC50 in GES-1 / IC50 in AGS
Summary of the method: as §1

Compound | IC50 [1] | IC50 [2] | hemolysis at 30 min, 10 µg/mL (Hemolysis assay) | hemolysis at 30 min, 25 µg/mL (Hemolysis assay) | hemolysis at 30 min, 50 µg/mL (Hemolysis assay) | hemolysis at 30 min, 100 µg/mL (Hemolysis assay) | hemolysis at 30 min, 200 µg/mL (Hemolysis assay) | hemolysis at 30 min, 300 µg/mL (Hemolysis assay) | Hemolysis, result in words (human erythrocytes) | IC50 [3] | IC50 [4] | Selectivity index (SI) HT-29 [1] | Selectivity index (SI) AGS [4] | Selectivity index (SI) PC-3 ([2]; IC50 in GES-1 / IC50 in PC-3) | Hemolysis (%) (human erythrocytes; 10 µg/mL) | Hemolysis (%) (human erythrocytes; 25 µg/mL) | Hemolysis (%) (human erythrocytes; 50 µg/mL) | Hemolysis (%) (human erythrocytes; 100 µg/mL) | Hemolysis (%) (human erythrocytes; 200 µg/mL) | Hemolysis (%) (human erythrocytes; 300 µg/mL)
CC1(C)C2CC[C@@]1(C)C(=O)/C2=C/c1cccs1 [Compound 6, (1R,3E)-1,7,7-trimethyl-3-[(thiophen-2-yl)methylidene]bicyclo[2.2.1]heptan-2-one] | > 100 µM | > 100 µM | 6.36% | 7.07% | 16.8% | 21.6% | 26.7% | 29% | concentration dependent increase in hemolysis | 1082 ± 1.7 µM | > 100 µM | – | – | – | – | – | – | – | – | –
CC1(C)C2CC[C@@]1(C)C(=O)/C2=C/c1cc2ccccc2o1 [Compound 10, (1R,3E)-3-[(1-benzofuran-2-yl)methylidene]-1,7,7-trimethylbicyclo[2.2.1]heptan-2-one] | > 100 µM | > 100 µM | 0% | 0.38% | 3.12% | 5.84% | 6.16% | 8.05% | – | 1146 ± 3.7 µM | > 100 µM | – | – | – | – | – | – | – | – | –
CC1(C)C2CC[C@]1(C)C(=O)/C2=C/c1ccoc1 [Compound 7, (1S,3E)-3-[(furan-3-yl)methylidene]-1,7,7-trimethylbicyclo[2.2.1]heptan-2-one] | > 100 µM | > 100 µM | 0% | 0% | 0% | 1.81% | 3.12% | 5.97% | – | 1046 ± 3.3 µM | > 100 µM | – | – | – | – | – | – | – | – | –
O=c1[nH]cc(F)c(=O)[nH]1 [Compound 5-FU, 5-fluorouracil, reference compound] | 2.9 ± 0.7 µM | 16.4 ± 0.6 µM | – | – | – | – | – | – | – | – | 56.1 ± 0.5 µM | 48.3 | 2.5 | – | – | – | – | – | – | –
CC1(C)C2CC[C@]1(C)C(=O)/C2=C/c1ccsc1 [Compound 11, (1S,3E)-1,7,7-trimethyl-3-[(thiophen-3-yl)methylidene]bicyclo[2.2.1]heptan-2-one] | – | – | 0% | 0.77% | 5.25% | 7.2% | 11.2% | 13.2% | – | 1396 ± 3.8 µM | – | – | – | – | – | – | – | – | – | –
CC1(C)C2CC[C@@]1(C)C(=O)/C2=C/c1ccoc1 [Compound 8, (1R,3E)-3-[(furan-3-yl)methylidene]-1,7,7-trimethylbicyclo[2.2.1]heptan-2-one] | > 100 µM | > 100 µM | 0% | 2.53% | 6.29% | 8.5% | 9.74% | 12.2% | – | 1344 ± 3.4 µM | > 100 µM | – | – | – | – | – | – | – | – | –
COc1cccc2c1C(=O)c1c(O)c3c(c(O)c1C2=O)C[C@@](O)(C(C)=O)C[C@@H]3O[C@H]1C[C@H](N)[C@H](O)[C@H](C)O1 [Daunorubicin, reference compound] | 15.1 ± 0.5 µM | 10.4 ± 0.4 µM | – | – | – | – | – | – | – | – | 13 ± 0.3 µM | 23.3 | 27.1 | 33.9 | – | – | – | – | – | –
CC1(C)C2CC[C@@]1(C)C(=O)/C2=C/c1ccsc1 [Compound 12, (1R,3E)-1,7,7-trimethyl-3-[(thiophen-3-yl)methylidene]bicyclo[2.2.1]heptan-2-one] | – | – | 5.9% | 6.81% | 7.92% | 9.41% | 10.2% | 12.5% | concentration dependent increase in hemolysis | 1025 ± 3.5 µM | – | – | – | – | – | – | – | – | – | –
Triton X-100 [Triton X-100 1%, reference compound] | – | – | – | – | – | – | – | – | – | – | – | – | – | – | 100% | 100% | 100% | 100% | 100% | 100%
O=C1O[C@H]([C@@H](O)CO)C(O)=C1O [AA, Ascorbic acid, reference compound] | – | – | – | – | – | – | – | – | – | 141 ± 3.5 µM | – | – | – | – | – | – | – | – | – | –
